# Only some compounds are listed: those with a hit (about 5.9% of all), similar ones and a draw of the others.
# T cruzi growth-1 = inhibitors of T. cruzi proliferation; inhibition, % at 8.34 µM; actives 5.9% (n = 77,000); T. cruzi beta-gal in NIH3T3, GalScreen luminescence, 90 h;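 active = mean inhibition above about 93%, with at least 55% of replicates each passing it, limit read from the data, passing the limit was not always enough; inconclusive = only one of those two conditions holds; inactive = neither condition holds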
# KDM4C inh = inhibitors of human demethylase GASC-1 KDM4C; actives 0.15% (n = 96,000); GST-KDM4C 2-372, H3K9me3 peptide, LANCE TR-FRET; inhibition, % at 12.5 µM; AID 720574; Q9H3R0;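 active = mean replicate inhibition above about 25%, with at least 55% of replicates also reaching it, limit read from the data, passing the limit was not always enough; inconclusive = only one of those two conditions met; inactive = neither condition met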
# Target sequence (Q9H3R0 2-372 limits assumed): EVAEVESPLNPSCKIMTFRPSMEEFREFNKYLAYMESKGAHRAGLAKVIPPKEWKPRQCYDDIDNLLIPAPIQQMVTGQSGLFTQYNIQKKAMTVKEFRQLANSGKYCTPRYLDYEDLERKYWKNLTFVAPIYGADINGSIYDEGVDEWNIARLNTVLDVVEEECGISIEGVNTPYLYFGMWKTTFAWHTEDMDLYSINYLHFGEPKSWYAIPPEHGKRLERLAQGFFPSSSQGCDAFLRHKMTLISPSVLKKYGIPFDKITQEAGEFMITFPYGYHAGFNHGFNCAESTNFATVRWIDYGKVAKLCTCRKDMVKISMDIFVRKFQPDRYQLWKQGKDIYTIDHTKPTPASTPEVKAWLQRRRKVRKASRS
#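 Test system: N-terminal GST-fused human GASC-1 (KDM4C) fragment, residues 2-372; quantity: GASC-1 enzyme at 10 nM final in reaction; dosing: single dose; schedule: 30 min demethylation and 1 h detection at room temperature; signal: LANCE TR-FRET, excitation 340 nm, emissions 618 and 671 nm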
# IDH1 mut inh = blocks human IDH1 R132H reductase activity | O75874 | diaphorase/resazurin fluorescence, 60 min | inhibition, % at 10 µM | actives 0.18% (n = 70,000) | AID 624101; in the data active = inhibition above about 34%; inconclusive = no clear call, values can overlap the other calls; inactive = below about 11%;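 also: 0% = DMSO and 100% = no enzyme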
# Pf Dd2 inh = inhibitors of Plasmodium falciparum Dd2 growth | P. falciparum Dd2 growth, SYBR Green, 72 h; active compounds read low | actives 2.3% (n = 94,000) | AID 1159554 | activity change, % at 10 µM; in the data active = activity change below about -80%; inconclusive = no clear call, values can overlap the other calls
# T cruzi growth-2 = inhibitors of T. cruzi proliferation. shares compounds with T cruzi growth-1. T. cruzi beta-gal in NIH3T3, GalScreen luminescence, 90 h. inhibition, % at 8.35 µM. actives 72% (n = 5,600). AID 651739;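 active = mean replicate inhibition above about 95% and at least 55% of replicates individually reaching it, limit read from the data; inconclusive = only one of the two criteria is met; inactive = neither criterion is met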
# T cruzi growth-3 = Trypanosoma cruzi proliferation inhibition | shares compounds with T cruzi growth-1 | T. cruzi beta-gal in NIH3T3, GalScreen luminescence, 90 h | inhibition, % at 2.09 µM | actives 21% (n = 5,600);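 active = mean inhibition above about 95%, with at least 55% of replicates also reaching it, limit read from the data; inconclusive = meets just one of the two conditions; inactive = meets neither condition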;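 also: plate controls were neutral control median for no effect and positive control median for full effect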
# 3T3 cytotox = cytotoxicity in mouse NIH/3T3 fibroblasts | shares compounds with T cruzi growth-1 | NIH/3T3 viability, CellTiter-Glo ATP luminescence, 90 h | cytotoxicity (signal decrease), % at 8.35 µM | actives 14% (n = 5,600);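 active = mean signal decrease across replicates above about 35% based on untreated-well scatter, with enough replicates individually passing, limit read from the data; inconclusive = no rule stated though some were filed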;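 also: 0% = median of neutral control wells and 100% = median of positive control wells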
# NIH3T3 tox 2 = NIH/3T3 (mouse) viability loss | shares compounds with T cruzi growth-1 | NIH/3T3 viability, CellTiter-Glo ATP luminescence, 90 h | inhibition, % at 24.9 µM | actives 56% (n = 5,600);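 active = mean loss of cell viability signal at or above a set limit, and enough replicates individually reaching it; inconclusive = meets only the mean limit or only the replicate share; inactive = meets neither condition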;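 also: 0% = median of neutral control wells and 100% = median of positive control wells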
# Starred values were filed as active, the others as inactive; ? = inconclusive; nt = no result given.
SMILES,T cruzi growth-1,KDM4C inh,IDH1 mut inh,Pf Dd2 inh,T cruzi growth-2,T cruzi growth-3,3T3 cytotox,NIH3T3 tox 2
COCC(=O)N(C)C[C@@H]1Oc2cc(C#Cc3ccccc3)ccc2S(=O)(=O)N([C@H](C)CO)C[C@H]1C,71,-3,0,-77,nt,nt,nt,nt
C[C@@H]1CN([C@@H](C)CO)C(=O)c2cc(C#Cc3ccccn3)cnc2O[C@H]1CN(C)Cc1cncnc1,105*,3,-8,22,102*,35,-13,18
CC=Cc1ccc2n(c1=O)C[C@@H]1[C@@H](CO)[C@H](C(=O)N3CCc4ccccc4C3)N(C(=O)C3CC3)[C@H]21 (mixture of isomers),107*,0,nt,nt,69,7,2,12
COc1ccccc1-c1ccc2c(c1)O[C@H](CN(C)C)[C@H](C)CN([C@@H](C)CO)S2(=O)=O,75,2,0,-2,nt,nt,nt,nt
C[C@@H]1CCCCO[C@H](CN(C)S(=O)(=O)c2ccc(Cl)cc2)[C@H](C)CN([C@H](C)CO)C(=O)c2cc(NS(=O)(=O)c3ccc(Cl)cc3)ccc2O1,108*,1,2,-66,101*,116*,10,-15
CCC(=O)N1CC[C@@H]2[C@H]1c1cc(-c3ccc(F)cc3)ccc1N(C)[C@@H]2CO,101*,3,nt,-9,107*,66,8,24*
CCCC#Cc1ccc2c(c1)O[C@H](CN(C)S(=O)(=O)c1cccc(OC)c1)[C@@H](C)CN([C@@H](C)CO)S2(=O)=O,nt,-1,0,-74,nt,nt,nt,nt
C[C@H](CO)N1C[C@H](C)[C@H](CN(C)Cc2ccc(C(=O)Nc3ccccc3N)cc2)Oc2c(NC(=O)c3nc4ccccc4s3)cccc2C1=O,?,-1,0,-93*,102*,105*,23,64*
Cc1cc(O)cc2c(=O)oc(CC(C)O)cc12 (stereo not given),nt,nt,-1,nt,nt,nt,nt,nt
C[C@H](CO)N1C[C@H](C)[C@H](CN(C)C(=O)CN(C)C)Oc2cc(C#Cc3ccccc3)ccc2S1(=O)=O,-18,-2,0,?,nt,nt,nt,nt
C[C@H](CO)N1C[C@H](C)[C@H](CN(C)Cc2ccc(C(=O)Nc3ccccc3N)cc2)Oc2c(NC(=O)c3ccncc3)cccc2C1=O,?,-1,-1,6,105*,83,5,?
N#C[C@H]1[C@@H](c2ccc(C#CC3CCCCC3)cc2)[C@H](CO)N1C(=O)Nc1ccc(F)cc1,nt,1,nt,-52,nt,nt,nt,nt
O=C(C1CCCC1)N1CCCCN2[C@H](C1)[C@@H](c1ccc(C#CC3CC3)cc1)[C@@H]2CO,84,nt,nt,28,nt,nt,nt,nt
CC(C)(O)C#Cc1ccc([C@@H]2[C@@H](CO)N3CCCCN(C(=O)c4cccc(F)c4)C[C@H]23)cc1,120*,2,nt,16,93,-4,-7,19
O=C(c1ccc(F)cc1)N1CCCCN2[C@H](CO)[C@@H](c3ccc(/C=C/c4ccccc4)cc3)[C@H]2C1,108*,1,nt,-23,103*,78,21,104*
C[C@@H]1CCCCO[C@@H](CN(C)Cc2ccncc2)[C@@H](C)CN([C@@H](C)CO)C(=O)c2cc(NC(=O)NC3CCCCC3)ccc2O1,103*,0,-1,-5,35,1,-31,3
COc1ccc(CN(C)C[C@H]2OCCCC[C@H](C)Oc3ccc(NC(=O)Nc4ccccc4)cc3C(=O)N([C@@H](C)CO)C[C@@H]2C)cc1,106,-2,nt,25,nt,nt,nt,nt
CCC(=O)N1[C@H](CN(CC)C(=O)c2cccc(F)c2)[C@H](c2ccccc2)[C@@H]1CO,13,5,nt,-56,nt,nt,nt,nt
C[C@@H]1CN([C@H](C)CO)C(=O)c2cc(C#Cc3ccccc3)cnc2O[C@@H]1CN(C)C(=O)c1ccccn1,53,1,0,0,nt,nt,nt,nt
C[C@@H]1CCCCO[C@@H](CN(C)Cc2ccc3c(c2)OCO3)[C@@H](C)CN([C@H](C)CO)C(=O)c2cc(NC(=O)Nc3ccccc3)ccc2O1,?,-1,nt,18,112*,79,20,18
C[C@@H]1CN([C@H](C)CO)C(=O)Cc2cc(NC(=O)Cc3cn(C)c4ccccc34)ccc2O[C@@H]1CN(C)Cc1ccc(Oc2ccccc2)cc1,59,-1,0,-28,nt,nt,nt,nt
C[C@H]1CN([C@@H](C)CO)C(=O)c2cc(/C=C/c3ccccc3)cnc2O[C@@H]1CN(C)C(=O)C1CCCCC1,99*,0,nt,-88*,101*,61,9,?
COc1ccc(S(=O)(=O)N(C)C[C@@H]2Oc3ccc(NC(=O)Cc4cn(C)c5ccccc45)cc3C(=O)N([C@H](C)CO)C[C@@H]2C)cc1,101*,-4,-10,-85*,97*,20,10,63*
COCC#Cc1ccc([C@@H]2[C@@H](CO)N3CCCCN(C(=O)COC)C[C@H]23)cc1,102*,0,nt,56,38,-5,16,-2
CCc1csc(N2[C@H](CO)[C@H](c3ccc(-c4ccc(F)cc4)cc3)[C@@H]2C#N)n1,98*,-4,nt,-2,108*,43,21,91*
SMILES,T cruzi growth-1,KDM4C inh,IDH1 mut inh,Pf Dd2 inh,T cruzi growth-2,T cruzi growth-3,3T3 cytotox,NIH3T3 tox 2
O=C(Nc1cccc([N+](=O)[O-])c1)C1CCCN(S(=O)(=O)c2ccc(F)cc2)C1 (stereo not given),nt,nt,0,nt,nt,nt,nt,nt
COc1ccc(-c2ccc([C@H]3[C@@H](CO)N4CCCCN(CC5CCOCC5)C[C@H]34)cc2)cc1,101*,0,nt,-32,94,67,19,96*
C[C@H](CO)N1C[C@H](C)[C@@H](CN(C)Cc2ccc(C(F)(F)F)cc2)Oc2ccc(NS(C)(=O)=O)cc2CC1=O,118*,0,2,1,109*,103*,-1,47*
C[C@H]1CN([C@@H](C)CO)S(=O)(=O)c2ccc(C#Cc3ccccc3F)cc2O[C@H]1CN(C)C(=O)Cc1ccncc1,nt,0,nt,-76,nt,nt,nt,nt
COc1ccc(C#Cc2ccc([C@H]3[C@H](CO)N4CCCCN(Cc5ccncc5)C[C@@H]34)cc2)cc1,90*,4,nt,-58,109*,85,49*,105*
C=CCn1c(SCC(N)=O)nnc1-c1ccc(Br)cc1,nt,nt,0,nt,nt,nt,nt,nt
C/C=C/c1ccc2c(c1)O[C@@H](CN(C)Cc1ccncc1)[C@H](C)CN([C@@H](C)CO)S2(=O)=O,108*,2,0,-53,108*,105*,32,57*
CNC[C@H]1Oc2cc(C#Cc3ccc(OC)cc3)ccc2S(=O)(=O)N([C@@H](C)CO)C[C@@H]1C,109*,-4,-1,-73,103*,94,-4,105*
C[C@@H]1CN([C@H](C)CO)S(=O)(=O)c2ccc(C#CC3CCCC3)cc2O[C@H]1CN(C)Cc1cccnc1,97*,2,nt,-82*,94,?,26,105*

# Screening results as filed in PubChem BioAssay.
